Most compounds without a hit are left out; they make up all but 3.7% or so of the library.
SR-BI uptake up: enhances SR-BI lipid uptake from DiI-HDL; hit rate 0.096% among 320,000; AID 504775; activation, % at 12.5 µM; CHO ldlA[mSR-BI] cells, DiI-HDL uptake fluorescence, 3 h; 100 = double the neutral-control signal;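 active means mean replicate activation of at least 60% and every replicate at or above 60%; inconclusive means mean or all-replicate condition met, but not both; inactive means mean below 60% and not all replicates reaching 60%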;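 further: 0% = median plate neutral-control signal and 100% = twice that signal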
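Material: SR-BI-overexpressing, LDLR-lacking CHO cells | Dosing: Single compound concentration, delivered by pin transfer | Probe or stimulus: Labelled HDL, 10 µg/mL | Signal: Bottom-read cell fluorescence after medium removal, ex 550/em 595 nm | Schedule: 3 h, 37 °C | Evaluation: HDL uptake via cellular fluorescence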
SR-BI HDL uptake: inhibitors of mouse SR-BI mediated HDL lipid uptake; Q61009; ldlA[mSR-BI] CHO cells, DiI-HDL uptake fluorescence, 3 h; inhibition, % at 12.5 µM; hit rate 0.96% among 320,000; AID 488896;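 active means mean replicate inhibition of at least 70% and a set share of replicates each scoring 70 or more; inconclusive means meets just one of the two criteria; inactive means fails both criteria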;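 further: 0% = median of neutral control wells and 100% = median of positive control wells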
Target sequence (Q61009 whole entry, looked up): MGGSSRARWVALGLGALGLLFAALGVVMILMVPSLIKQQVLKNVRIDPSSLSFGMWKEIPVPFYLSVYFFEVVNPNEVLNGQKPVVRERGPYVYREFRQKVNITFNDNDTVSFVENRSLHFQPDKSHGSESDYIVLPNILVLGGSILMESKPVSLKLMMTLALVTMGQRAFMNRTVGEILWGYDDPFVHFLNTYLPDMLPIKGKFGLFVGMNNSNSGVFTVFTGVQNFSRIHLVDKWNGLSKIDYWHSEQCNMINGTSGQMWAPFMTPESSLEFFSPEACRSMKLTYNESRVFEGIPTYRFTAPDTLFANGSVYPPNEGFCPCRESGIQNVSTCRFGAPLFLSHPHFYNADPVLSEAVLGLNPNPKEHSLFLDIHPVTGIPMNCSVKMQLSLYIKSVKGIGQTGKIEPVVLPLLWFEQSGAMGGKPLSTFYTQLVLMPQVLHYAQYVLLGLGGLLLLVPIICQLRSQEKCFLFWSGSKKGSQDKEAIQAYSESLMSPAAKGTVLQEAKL
GASC-1 inh: inhibitors of human GASC-1 (JMJD2C) demethylase. hit rate 0.069% among 330,000. inhibition, % at 2.35 µM. GST-JMJD2C(1-420) H3K9me3 demethylation, DELFIA europium;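 active means more than half of a compound's replicate wells show inhibition beyond 50%, single wells judged on their own value; inconclusive means some, but no more than half, of replicates pass 50% inhibition; inactive means no replicate passes 50% inhibition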;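 further: signal counts dimethyl H3K9 product captured on neutravidin plate; 0% = median of DMSO wells and 100% = 0.3 times that DMSO median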
AHR activator: activates the human aryl hydrocarbon receptor; P35869; AHR-responsive luciferase reporter cells, luminescence; activation, % at 5 µM; hit rate 2.5% among 320,000; in the data active means activation above about 47%;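 further: 0% = vehicle wells and 100% = reference agonist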
FXN GAA850 act: frataxin GAA850 promoter activation | HEK293 lucGAA850 FXN promoter luciferase reporter, 24 h; percent of 10 µM SAHA response | activation, % at 6 µM | hit rate 0.56% among 360,000 | AID 540364;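 active means activation above the average of all compounds screened plus 3 SD, cutoff fixed separately per campaign, cut at about 7.5% in these data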;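 further: 0% = DMSO wells and 100% = 10 µM SAHA wells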
AHR act confirm: confirmation of human aryl hydrocarbon receptor activators; AID 2845; human cells, AHR-responsive luciferase reporter, luminescence; shares compounds with AHR activator; hit rate 87% among 2,300; activation, % at 9 µM; in the data active means activation above about 49%;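 further: HepG2 hepatoma cells carrying a DRE-driven firefly luciferase reporter; 0% = vehicle wells and 100% = reference agonist wells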
PXR act counter: counter-screen for AHR activators: human PXR activators | shares compounds with AHR activator | cell-based PXR reporter, luciferase luminescence | activation, % at 11.6 µM | hit rate 88% among 2,300; in the data active means activation above about 11%;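 further: human hepatoma DPX-2 cells expressing full-length human PXR; 0% = DMSO and 100% = reference agonist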
DiI quencher: counter-screen for SR-BI lipid transfer inhibitors: DiI fluorescence quenchers; AC50, µM (highest dose often 35 µM), inactives show at the top dose activity change, negative = quenching; shares compounds with SR-BI HDL uptake; hit rate 20% among 470; cell-free DiI-HDL fluorescence quenching, 30 min;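 active means quenching, a falling signal, with AC50 below a set limit tied to the top valid dose, actives reach about 32 µM in these data; inconclusive means no clear call, values can overlap the other calls; inactive means rising signal, and the rest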
GAA30 FXN cntr: activates GAA30 frataxin promoter, counter-screen for GAA850 activators | shares compounds with FXN GAA850 act | HEK293 lucGAA30 FXN promoter luciferase, 24 h; DMSO = 0%, 5 µM ipriflavone = 100% | activation, % at 6 µM | hit rate 66% among 1,900 | AID 588350;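 active means mean activation above the mean of solvent-only control wells plus 3 SD, cut at about 22% in these data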;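 further: counterscreen of GAA850 promoter hits where activity marks nonselective or luminescence artifacts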
GAA850 confirm: GAA850 FXN promoter activation confirmation; HEK293 lucGAA850 FXN promoter luciferase reporter, 24 h; 100% = activation by SAHA; hit rate 86% among 1,900; activation, % at 6 µM; shares compounds with FXN GAA850 act;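 active means mean activation above a set limit taken from the primary screen, cut at about 8% in these data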;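 further: 0% = DMSO wells and 100% = 10 µM SAHA wells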
Numbers without * were called inactive; ? = inconclusive; . = not tested or not shown; ! = a repeat was not active.

SMILES	SR-BI uptake up	SR-BI HDL uptake	GASC-1 inh	AHR activator	FXN GAA850 act	GAA30 FXN cntr	GAA850 confirm	others
CC(=O)CC(=O)C1C(=O)N(C)C(=O)N(C)C1=O	8	-8	-11	-2	1	.	.
Cc1cccc(N2CCc3c2nc2ccccc2c3N)c1	-29	29	-6	83*	2	.	.	AHR act confirm=86*;PXR act counter=55*
CN(C)[C@@H]1C(=O)C(C(N)=O)=C(O)[C@@]2(O)C(=O)C3=C(O)c4c(O)ccc(Cl)c4[C@@](C)(O)C3C[C@@H]12 (stereo not given in full)	21	-21	.	.	14*	6	1
O=c1cccc2n1CC1CC2CN(Cc2c(Cl)cccc2Cl)C1 (stereo not given)	26	-26	6	-5	1	.	.
O=C1CN=C(c2ccc(Cl)cc2)c2oc3ccccc3c2N1	.	.	?	104*	3	.	.	AHR act confirm=119*;PXR act counter=31*
Cc1ccccc1-n1c(O)c(/C=N/N2CCOCC2)c(=O)[nH]c1=S	-3	3	6	0	2	.	.
CN(C)[C@@H]1C(=O)C(C(N)=O)=C(O)[C@@]2(O)C(=O)C3=C(O)c4c(O)cccc4[C@@](C)(O)C3[C@H](O)C12 (stereo not given in full)	-43	43	20	-1	15*!	28*	9.1*
O=C(Nc1ccccc1F)OC1CN2CCC1CC2 (stereo not given)	-84	84*	-8	-1	1	.	.	DiI quencher=-3%
C[C@@H]1CN(C2CCC(C#N)(c3ccc(F)cc3)CC2)CC[C@]1(C(=O)O)c1ccccc1 (stereo not given in full)	-3	3	.	-3	-2	.	.
CCCS(=O)(=O)N1CCCC(C(=O)N2CCC3(CC2)OCCO3)C1 (stereo not given)	16	-16	-1	1	0	.	.
Cn1cccc1/C=C1\C(=O)NC(=O)N(Cc2ccccc2)C1=O	.	.	-7	3	8.0*	-7	24*
C=CCN1C(=O)NC(=O)C(CCc2ccncc2)(CCc2ccncc2)C1=O	21	-21	-24	-1	-1	.	.
Cc1cc(C)cc(N2C(=O)NC(=O)/C(=C\C=C\c3ccco3)C2=O)c1	4	-4	-11	1	8.9*	-49	-10
C=CCNC(=O)c1c(N)n(Cc2ccco2)c2nc3ccccc3nc12	15	-15	3	26	9.6*	17	8.6*
COc1ccc(-c2nn(CCC#N)cc2C(=O)NCc2ccccc2)cc1[N+](=O)[O-]	-19	19	1	.	3	.	.
CN(C)C(=S)SSC(=S)N(C)C	21	-21	32	-1	27*	-118	-34
C=CCc1cc(C=C2C(=O)N(C)C(=O)N(C)C2=O)cc(OCC)c1OCc1ccccc1	-12	12	27	17	1	.	.
O=c1[nH]cnc2nc(-c3ccc(N(CCCl)CCCl)cc3)[nH]c12	-36	36	.	.	9.0*	91*	56*
O=C(O)CCCc1ccc(N(CCCl)CCCl)cc1	12	-1	-23	-4	0	.	.
COc1ccc(S(=O)(=O)N2CC3CC(C2)c2cccc(=O)n2C3)cc1 (stereo not given)	-9	9	-3	0	2	.	.
CC(C)(C)c1ccc(S(=O)(=O)N2CC3CC(C2)c2cccc(=O)n2C3)cc1 (stereo not given)	12	-12	-5	1	1	.	.	DiI quencher=0%
COc1ccc(OC(=O)N(C)C[C@H]2OCc3cnnn3CCCC(=O)N([C@H](C)CO)C[C@@H]2C)cc1	.	.	.	.	-1	.	.
Cc1ccc(N2C(=O)NC(=O)/C(=C/C=C/c3ccco3)C2=O)cc1	11	-11	6	4	5	.	.
O=c1[nH]c2ccccc2o1	0	0	.	1	0	.	.
CC(C)c1ccc(N2C(=O)NC(=O)/C(=C/C=C/c3ccco3)C2=O)cc1	22	-22	4	20	8.7*	3	20*
SMILES	SR-BI uptake up	SR-BI HDL uptake	GASC-1 inh	AHR activator	FXN GAA850 act	GAA30 FXN cntr	GAA850 confirm	others
Cc1c(C(=O)C(=O)N2CCC3(CC2)OCCO3)c2ccccc2n1C	9	-9	8	0	-3	.	.
CCCCCCn1c(=O)c(C(=O)Nc2cnccn2)c(O)c2ccccc21	-82	82*	-3	8	-1	.	.	DiI quencher=-5%
CCOCCCNC(=O)C1c2cc(OC)c(OC)cc2C(=O)N2CCCCC12 (stereo not given)	7	-7	-4	1	1	.	.
Cc1ccnc(-n2c(C)nc3ccccc3c2=O)c1	-5	5	-2	13	2	.	.
COc1ccc(/C=N/N=C(/N)N[N+](=O)[O-])c(OC)c1	-7	7	-17	17	9.7*	75*	26*
COc1ccc2c(c1)/C(=C/c1cnc[nH]1)C(=O)N2	12	-12	1	248*	43*	116*	76*	AHR act confirm=49*;PXR act counter=15*
CN1C(=O)c2ccccc2NC(=O)[C@]12O[C@@H]2c1ccccc1	-1	1	-2	3	13*	20	5
CN1CCCN(C(=O)COc2cccc(C(F)(F)F)c2)CC1	1	-1	12	0	0	.	.
CC1CN=C(NCc2ccncc2)S1 (stereo not given)	17	-17	-8	-1	1	.	.
CCN(CC)c1ccc(N=Cc2c(O)n(CCC3=CCCCC3)c(=O)[nH]c2=O)cc1	7	-7	-13	2	4	.	.
CCN1C(=O)C(=Cc2ccc(C)s2)C(=O)N(CC)C1=S	24	-24	14	5	9.0*	79*	45*
CCC(=NC(C)c1ccccc1)c1c(O)[nH]c(=O)[nH]c1=O (stereo not given)	20	-20	20	1	8.5*	16	10*
CCNC(=O)C1OC(n2cnc3c(N)ncnc32)C(O)C1O (stereo not given)	20	-20	8	0	10*	18	26*
COc1ccc(OC(=O)N(C)C[C@@H]2OCc3ccccc3-c3c(n(C)c4ccccc34)C(=O)N([C@H](C)CO)C[C@@H]2C)cc1	.	.	.	.	12*	18	9.1*

Screening results deposited in PubChem by several laboratories.
